# Most compounds without a hit are left out; they make up all but 5.9% or so of the library.
# Pf Dd2 growth: P. falciparum Dd2 growth inhibition; SYBR Green, 72 h; stronger effect = lower value; activity change, % at 10 µM; hit rate 2.3% among 94,000; AID 1159554; in the data active = activity change below about -80%; inconclusive = no clear call, values can overlap the other calls
# GASC1 inh: KDM4C (human) demethylase inhibition; Q9H3R0; GST-KDM4C 2-372, H3K9me3 peptide, LANCE TR-FRET; inhibition, % at 12.5 µM; hit rate 0.15% among 96,000; AID 720574;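 active = mean replicate inhibition above about 25%, with at least 55% of replicates also reaching it, limit read from the data, passing the limit was not always enough; inconclusive = only one of those two conditions met; inactive = neither condition met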
# Target sequence (Q9H3R0 2-372 limits assumed): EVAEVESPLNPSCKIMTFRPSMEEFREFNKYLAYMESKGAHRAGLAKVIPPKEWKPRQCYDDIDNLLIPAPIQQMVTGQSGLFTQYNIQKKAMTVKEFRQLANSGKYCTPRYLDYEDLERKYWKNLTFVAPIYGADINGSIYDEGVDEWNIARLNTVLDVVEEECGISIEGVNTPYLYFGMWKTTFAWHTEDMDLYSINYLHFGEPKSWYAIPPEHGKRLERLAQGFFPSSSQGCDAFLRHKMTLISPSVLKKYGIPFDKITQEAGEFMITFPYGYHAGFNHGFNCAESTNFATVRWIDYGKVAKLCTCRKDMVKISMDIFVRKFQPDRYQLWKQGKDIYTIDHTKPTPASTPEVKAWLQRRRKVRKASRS
#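 Test system – GST-tagged GASC-1 (JMJD2C) catalytic fragment, aa 2-372 · Medium – HEPES buffer, pH 7.5, plus ascorbate · Reagent – H3K9me3 peptide with Fe(II)/2OG · Compound – one test concentration per compound · Timing – 30 min reaction, 60 min detection, RT · Technique – TR-FRET with Eu antibody and ULight streptavidin, EDTA stop · Read-out basis – inhibition from TR-FRET ratio decrease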
# T cruzi growth-1: inhibitors of T. cruzi proliferation. T. cruzi beta-gal in NIH3T3, GalScreen luminescence, 90 h. inhibition, % at 8.34 µM. hit rate 5.9% among 77,000. AID 624255;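 active = mean inhibition above about 93%, with at least 55% of replicates each passing it, limit read from the data, passing the limit was not always enough; inconclusive = only one of those two conditions holds; inactive = neither condition holds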
# IDH1 mut inh: inhibitors of human IDH1 R132H. IDH1 R132H reductase, diaphorase/resazurin fluorescence, 60 min. inhibition, % at 10 µM. hit rate 0.18% among 70,000. AID 624101; in the data active = inhibition above about 34%; inconclusive = no clear call, values can overlap the other calls; inactive = below about 11%;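 note: 0% = DMSO and 100% = no enzyme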
# Target sequence (O75874 whole entry R132H): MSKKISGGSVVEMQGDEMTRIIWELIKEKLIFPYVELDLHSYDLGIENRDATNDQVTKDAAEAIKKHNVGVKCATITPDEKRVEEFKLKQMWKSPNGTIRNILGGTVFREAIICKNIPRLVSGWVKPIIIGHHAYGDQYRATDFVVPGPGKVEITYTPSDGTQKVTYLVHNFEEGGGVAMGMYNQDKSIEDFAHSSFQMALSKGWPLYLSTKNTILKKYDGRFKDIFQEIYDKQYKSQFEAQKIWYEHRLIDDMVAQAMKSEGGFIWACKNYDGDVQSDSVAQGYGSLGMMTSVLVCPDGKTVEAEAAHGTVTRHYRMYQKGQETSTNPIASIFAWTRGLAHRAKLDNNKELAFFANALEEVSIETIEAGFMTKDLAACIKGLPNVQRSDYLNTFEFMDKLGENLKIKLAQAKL
# T cruzi growth-2: Trypanosoma cruzi proliferation inhibition; shares compounds with T cruzi growth-1; T. cruzi beta-gal in NIH3T3, GalScreen luminescence, 90 h; inhibition, % at 8.35 µM; hit rate 72% among 5,600; AID 651739;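 active = mean replicate inhibition above about 95% and at least 55% of replicates individually reaching it, limit read from the data; inconclusive = only one of the two criteria is met; inactive = neither criterion is met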
# T cruzi growth-3: blocks T. cruzi growth in NIH3T3 host cells; inhibition, % at 2.09 µM; shares compounds with T cruzi growth-1; hit rate 21% among 5,600; T. cruzi beta-gal in NIH3T3, GalScreen luminescence, 90 h;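 active = mean inhibition above about 95%, with at least 55% of replicates also reaching it, limit read from the data; inconclusive = meets just one of the two conditions; inactive = meets neither condition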;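 note: plate controls were neutral control median for no effect and positive control median for full effect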
# 3T3 cytotox: NIH/3T3 (mouse) viability loss; shares compounds with T cruzi growth-1; NIH/3T3 viability, CellTiter-Glo ATP luminescence, 90 h; cytotoxicity (signal decrease), % at 8.35 µM; hit rate 14% among 5,600;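 active = mean signal decrease across replicates above about 35% based on untreated-well scatter, with enough replicates individually passing, limit read from the data; inconclusive = no rule stated though some were filed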;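 note: 0% = median of neutral control wells and 100% = median of positive control wells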
# 3T3 cytotox 2: NIH/3T3 (mouse) viability loss; hit rate 56% among 5,600; AID 651744; inhibition, % at 24.9 µM; NIH/3T3 viability, CellTiter-Glo ATP luminescence, 90 h; shares compounds with T cruzi growth-1;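 active = mean loss of cell viability signal at or above a set limit, and enough replicates individually reaching it; inconclusive = meets only the mean limit or only the replicate share; inactive = meets neither condition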;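 note: 0% = median of neutral control wells and 100% = median of positive control wells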
# Numbers without * were called inactive; ? = inconclusive; nt = no result given; ! = not active in a repeat.
SMILES,Pf Dd2 growth,GASC1 inh,T cruzi growth-1,IDH1 mut inh,T cruzi growth-2,T cruzi growth-3,3T3 cytotox,3T3 cytotox 2
Cc1ccc(C)c(Cn2c(CCCO)nc3ccccc32)c1,nt,nt,nt,0.0,nt,nt,nt,nt
COc1ccccc1-c1ccc([C@@H]2[C@H](C#N)N(C(=O)C3CCC3)[C@H]2CO)cc1,11.8,0.8,14.9,nt,nt,nt,nt,nt
COc1cccc(S(=O)(=O)Nc2ccc3c(c2)[C@H]2C[C@H](CC(=O)NC4CCCCC4)O[C@H](CO)[C@H]2O3)c1,-37.1,-1.5,123.8*,-0.4,?,-11.0,-2.8,7.1
C[C@H]1CN([C@@H](C)CO)S(=O)(=O)c2ccc(/C=C/c3ccccc3)cc2O[C@H]1CN(C)Cc1ccccc1,-18.1,nt,110.0*,-0.2,97.0*,113.2*,-3.8,103.1*
C[C@H]1CN([C@@H](C)CO)C(=O)c2cc(C#Cc3ccccc3F)cnc2O[C@@H]1CN(C)S(=O)(=O)c1ccccc1,-73.2,-1.2,128.0*,-4.6,110.2*,78.0,60.5*,47.2*
O=C(Nc1ccccc1)N1CCCCN2[C@H](C1)[C@H](c1ccc(C#Cc3cccnc3)cc1)[C@@H]2CO,-24.8,-3.0,109.6*,nt,70.1,-15.4,-0.1,7.2
N#C[C@@H]1[C@@H](c2ccc(C3=CCCC3)cc2)[C@@H](CO)N1c1nc(-c2ccccc2)cs1,6.2,-3.0,107.7*,nt,96.5*,40.0,6.5,13.1
CSc1ccc(S(=O)(=O)N(CC(=O)O)c2ccc(C)cc2)cc1,nt,nt,nt,-0.2,nt,nt,nt,nt
Cc1ccc(-c2ccc([C@H]3[C@@H](CO)N4CCCCN(C(=O)c5ccc(F)cc5)C[C@@H]34)cc2)cc1,-13.2,-0.9,113.3*,nt,108.5*,85.9,26.4,104.8*
C[C@@H]1CN([C@@H](C)CO)C(=O)c2cc(N(C)C)ccc2O[C@@H](C)CCCCO[C@@H]1CN(C)C(=O)NC1CCCCC1,5.7,14.0,103.4*,-2.7,11.4,-6.6,5.1,-19.1
N#C[C@@H]1[C@@H](c2ccc(-c3cccc(F)c3)cc2)[C@@H](CO)N1C(=O)NC1CCCC1,-20.5,2.3,91.4,0.1,nt,nt,nt,nt
O=C(C[C@@H]1C=C[C@H](NC(=O)Nc2ccccc2)[C@@H](CO)O1)NCc1cccc(F)c1,-0.9,1.2,?,0.2,-11.6,-0.9,-36.5,-19.4
Cc1cccc(C)c1Nc1c(-c2ccsc2)nc2sccn12,nt,nt,nt,0.5,nt,nt,nt,nt
COc1ccc(-c2ccc([C@@H]3[C@H]4CN(C(=O)NC(C)C)CCCCN4[C@H]3CO)cc2)cc1,11.3,0.4,68.8,nt,nt,nt,nt,nt
COC(=O)c1c(NC(=S)Nc2ccn(C)n2)sc(C(=O)N(C)C)c1C,nt,nt,nt,0.1,nt,nt,nt,nt
C[C@@H]1CCCCO[C@H](CN(C)C(=O)C2CCCCC2)[C@@H](C)CN([C@H](C)CO)C(=O)c2cc(NC(=O)Nc3cccc4ccccc34)ccc2O1,-56.5,16.9,?,-0.7,101.6*,7.1,-1.0,-37.6
C[C@@H](NC(=O)C[C@H]1CC[C@H]2[C@@H](COC[C@H](O)CN2C(=O)Nc2cccc(Cl)c2)O1)c1ccccc1,-42.0,1.1,109.6*,nt,105.0*,-0.7,10.5,46.4*
CCCC#Cc1ccc([C@@H]2[C@@H](CO)N3CCCCN(S(=O)(=O)Cc4ccccc4)C[C@H]23)cc1,-19.3,-0.3,94.3,nt,nt,nt,nt,nt
O=C(c1ccc(Cl)cc1)c1ccc(CSc2nnc(-c3ccccc3)o2)o1,nt,nt,nt,0.2,nt,nt,nt,nt
COc1ccccc1C#Cc1ccc([C@@H]2[C@H](CO)N3CCCCN(C(=O)C4CCC4)C[C@@H]23)cc1,-14.8,-0.4,86.9,nt,nt,nt,nt,nt
C[C@@H]1CN([C@@H](C)CO)C(=O)c2cc(C#CCc3ccccc3)cnc2O[C@@H]1CN(C)C(=O)C1CCC1,-49.7,2.8,22.8,0.2,nt,nt,nt,nt
CCC(Sc1nnc2sc3ccccc3n12)C(=O)O (stereo not given),nt,nt,nt,-2.2,nt,nt,nt,nt
C[C@@H]1CN([C@@H](C)CO)S(=O)(=O)c2ccc(C3=CCCCC3)cc2O[C@@H]1CN(C)C(=O)c1ccccc1,-28.9,0.5,107.7*,nt,84.4,93.4,27.5,70.2*
O=S(=O)(Cc1ccccc1)N1CCCCN2[C@H](C1)[C@H](c1ccc(-c3ccccc3)cc1)[C@@H]2CO,-42.9,-0.8,117.7*,nt,105.2*,62.1,28.1,103.6*
O=C(Nc1ccccc1)N1CCCCN2[C@@H](CO)[C@H](c3ccc(C#CC4CC4)cc3)[C@@H]2C1,-17.8,-1.1,108.0*,nt,89.4,69.7,?,103.3*
SMILES,Pf Dd2 growth,GASC1 inh,T cruzi growth-1,IDH1 mut inh,T cruzi growth-2,T cruzi growth-3,3T3 cytotox,3T3 cytotox 2
C[C@H]1CCCCO[C@@H](CN(C)C(=O)Nc2ccc(C(F)(F)F)cc2)[C@@H](C)CN([C@@H](C)CO)C(=O)c2cc(NC(=O)CCC(F)(F)F)ccc2O1,-58.0,-0.9,?,nt,99.2*,110.3*,16.5,16.8
C[C@@H]1CN([C@H](C)CO)S(=O)(=O)c2ccc(C3=CCCC3)cc2O[C@@H]1CN(C)C(=O)c1ccc(F)cc1,-20.7,1.3,nt,6.6,nt,nt,nt,nt
Cc1cc(C)cc(COc2ccc3c(C)c(CCC(=O)O)c(=O)oc3c2C)c1,nt,nt,nt,0.0,nt,nt,nt,nt
CCOC(=O)c1c(NC(=O)CSc2ccccn2)sc(C)c1C,nt,nt,nt,0.0,nt,nt,nt,nt
C[C@H]1CN([C@@H](C)CO)C(=O)c2c(c3ccccc3n2C)-c2ccccc2CO[C@H]1CN(C)Cc1cccc(C(F)(F)F)c1,-74.8,-4.2,nt,nt,nt,nt,nt,nt
COc1ccc(Cl)cc1N(CC(=O)Nc1cc(Cl)cc(Cl)c1)S(C)(=O)=O,nt,nt,nt,0.0,nt,nt,nt,nt
COc1ccc(CN(C)C[C@@H]2Oc3ccc(NC(=O)Cc4cn(C)c5ccccc45)cc3C(=O)N([C@H](C)CO)C[C@@H]2C)cc1,-32.3,-0.1,39.3,-22.7,nt,nt,nt,nt

# Screens from PubChem.
